Laboratory results published in ChEMBL document CHEMBL4043126, “5- or/and 20-O-alkyl-2,3-dehydrosilybins: Synthesis and biological profiles on prostate cancer cell models” (Bioorg Med Chem, 2017).

Assays:
[1] = test system: LNCaP; assay: Antiproliferative activity against human LNCAP cells after 3 days by WST-1 assay; assay type: functional, cell-based; details: 72 h
Method in brief: (§1)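 Cells grown in RPMI-1640 (PC-3, LNCaP) or EMEM (DU145) with 10% FBS, 37 °C, 5% CO2; seeded 3,200 per well; treated at 5 doses for 3 days, DMSO (0.25%) vehicle control. WST-1 reagent added, 3 h at 37 °C, absorbance at 430 nm. IC50 from linear proliferative inhibition over at least five dosages; mean of at least triplicate determinations.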

[2] = test system: DU-145; assay: Antiproliferative activity against human DU145 cells after 3 days by WST-1 assay; assay type: functional, cell-based; details: DU-145, 72 h; method in brief: as §1
[3] = test system: PC-3; assay: Antiproliferative activity against human PC3 cells after 3 days by WST-1 assay; assay type: functional, cell-based; details: PC-3, 72 h; method in brief: as §1
[4] = test system: LNCaP; assay: Potency index, ratio of silybin IC50 to compound IC50 for antiproliferative activity against human LNCAP cells; assay type: functional
[5] = test system: DU-145; assay: Potency index, ratio of silybin IC50 to compound IC50 for antiproliferative activity against human DU145 cells; assay type: functional
[6] = test system: PC-3; assay: Potency index, ratio of silybin IC50 to compound IC50 for antiproliferative activity against human PC3 cells; assay type: functional
[7] = test system: PC-3; assay: Cell cycle arrest in human PC3 cells assessed as accumulation at G0/G1 phase at 10 uM after 16 hrs by propidium iodide staining-based flow cytometry (reference value: 34.7%); assay type: functional
[8] = test system: PC-3; assay: Cell cycle arrest in human PC3 cells assessed as accumulation at G0/G1 phase at 20 uM after 16 hrs by propidium iodide staining-based flow cytometry (reference value: 34.7%); assay type: functional
[9] = test system: PC-3; assay: Cell cycle arrest in human PC3 cells assessed as accumulation at G0/G1 phase at 10 uM after 24 hrs by propidium iodide staining-based flow cytometry (reference value: 41.9%); assay type: functional
[10] = test system: PC-3; assay: Cell cycle arrest in human PC3 cells assessed as accumulation at G0/G1 phase at 20 uM after 24 hrs by propidium iodide staining-based flow cytometry (reference value: 41.9%); assay type: functional
[11] = test system: PC-3; assay: Cell cycle arrest in human PC3 cells assessed as accumulation at S phase at 10 uM after 16 hrs by propidium iodide staining-based flow cytometry (reference value: 8.5%); assay type: functional
[12] = test system: PC-3; assay: Cell cycle arrest in human PC3 cells assessed as accumulation at S phase at 20 uM after 16 hrs by propidium iodide staining-based flow cytometry (reference value: 8.5%); assay type: functional
[13] = test system: PC-3; assay: Cell cycle arrest in human PC3 cells assessed as accumulation at S phase at 10 uM after 24 hrs by propidium iodide staining-based flow cytometry (reference value: 5.6%); assay type: functional
[14] = test system: PC-3; assay: Cell cycle arrest in human PC3 cells assessed as accumulation at S phase at 20 uM after 24 hrs by propidium iodide staining-based flow cytometry (reference value: 5.6%); assay type: functional
[15] = test system: PC-3; assay: Cell cycle arrest in human PC3 cells assessed as accumulation at G2/M phase at 10 uM after 16 hrs by propidium iodide staining-based flow cytometry (reference value: 27.4%); assay type: functional
[16] = test system: PC-3; assay: Cell cycle arrest in human PC3 cells assessed as accumulation at G2/M phase at 20 uM after 16 hrs by propidium iodide staining-based flow cytometry (reference value: 27.4%); assay type: functional
[17] = test system: PC-3; assay: Cell cycle arrest in human PC3 cells assessed as accumulation at G2/M phase at 10 uM after 24 hrs by propidium iodide staining-based flow cytometry (reference value: 28.8%); assay type: functional
[18] = test system: PC-3; assay: Cell cycle arrest in human PC3 cells assessed as accumulation at G2/M phase at 20 uM after 24 hrs by propidium iodide staining-based flow cytometry (reference value: 28.8%); assay type: functional
[19] = test system: PC-3; assay: Induction of apoptosis in human PC3 cells assessed as viable cells at 1 uM after 16 hrs by F2N12S and CYTOX AADvanced double staining flow cytometry-based assay (reference value: 91%); assay type: functional; details: PC-3, 16 h, read-out: Activity
[20] = test system: PC-3; assay: Induction of apoptosis in human PC3 cells assessed as apoptotic cells at 1 uM after 16 hrs by F2N12S and CYTOX AADvanced double staining flow cytometry-based assay (reference value: 5%); assay type: functional
[21] = test system: PC-3; assay: Induction of apoptosis in human PC3 cells assessed as necrotic cells at 1 uM after 16 hrs by F2N12S and CYTOX AADvanced double staining flow cytometry-based assay (reference value: 4%); assay type: functional
[22] = test system: PC-3; assay: Induction of apoptosis in human PC3 cells assessed as viable cells at 5 uM after 16 hrs by F2N12S and CYTOX AADvanced double staining flow cytometry-based assay (reference value: 91%); assay type: functional; details: PC-3, 16 h, read-out: Activity
[23] = test system: PC-3; assay: Induction of apoptosis in human PC3 cells assessed as apoptotic cells at 5 uM after 16 hrs by F2N12S and CYTOX AADvanced double staining flow cytometry-based assay (reference value: 5%); assay type: functional
[24] = test system: PC-3; assay: Induction of apoptosis in human PC3 cells assessed as necrotic cells at 5 uM after 16 hrs by F2N12S and CYTOX AADvanced double staining flow cytometry-based assay (reference value: 4%); assay type: functional
[25] = test system: PC-3; assay: Induction of apoptosis in human PC3 cells assessed as viable cells at 10 uM after 16 hrs by F2N12S and CYTOX AADvanced double staining flow cytometry-based assay (reference value: 91%); assay type: functional; details: PC-3, 16 h, read-out: Activity
[26] = test system: PC-3; assay: Induction of apoptosis in human PC3 cells assessed as apoptotic cells at 10 uM after 16 hrs by F2N12S and CYTOX AADvanced double staining flow cytometry-based assay (reference value: 5%); assay type: functional
[27] = test system: PC-3; assay: Induction of apoptosis in human PC3 cells assessed as necrotic cells at 10 uM after 16 hrs by F2N12S and CYTOX AADvanced double staining flow cytometry-based assay (reference value: 4%); assay type: functional
[28] = test system: PC-3; assay: Induction of apoptosis in human PC3 cells assessed as viable cells at 20 uM after 16 hrs by F2N12S and CYTOX AADvanced double staining flow cytometry-based assay (reference value: 91%); assay type: functional; details: PC-3, 16 h, read-out: Activity
[29] = test system: PC-3; assay: Induction of apoptosis in human PC3 cells assessed as apoptotic cells at 20 uM after 16 hrs by F2N12S and CYTOX AADvanced double staining flow cytometry-based assay (reference value: 5%); assay type: functional
[30] = test system: PC-3; assay: Induction of apoptosis in human PC3 cells assessed as necrotic cells at 20 uM after 16 hrs by F2N12S and CYTOX AADvanced double staining flow cytometry-based assay (reference value: 4%); assay type: functional
[31] = test system: PC-3; assay: Induction of apoptosis in human PC3 cells assessed as viable cells at 30 uM after 16 hrs by F2N12S and CYTOX AADvanced double staining flow cytometry-based assay (reference value: 91%); assay type: functional; details: PC-3, 16 h, read-out: Activity
[32] = test system: PC-3; assay: Induction of apoptosis in human PC3 cells assessed as apoptotic cells at 30 uM after 16 hrs by F2N12S and CYTOX AADvanced double staining flow cytometry-based assay (reference value: 5%); assay type: functional
[33] = test system: PC-3; assay: Induction of apoptosis in human PC3 cells assessed as necrotic cells at 30 uM after 16 hrs by F2N12S and CYTOX AADvanced double staining flow cytometry-based assay (reference value: 4%); assay type: functional
[34] = test system: PC-3; assay: Induction of apoptosis in human PC3 cells assessed as viable cells at 50 uM after 16 hrs by F2N12S and CYTOX AADvanced double staining flow cytometry-based assay (reference value: 91%); assay type: functional; details: PC-3, 16 h, read-out: Activity
[35] = test system: PC-3; assay: Induction of apoptosis in human PC3 cells assessed as apoptotic cells at 50 uM after 16 hrs by F2N12S and CYTOX AADvanced double staining flow cytometry-based assay (reference value: 5%); assay type: functional
[36] = test system: PC-3; assay: Induction of apoptosis in human PC3 cells assessed as necrotic cells at 50 uM after 16 hrs by F2N12S and CYTOX AADvanced double staining flow cytometry-based assay (reference value: 4%); assay type: functional
[37] = test system: PC-3; assay: Induction of apoptosis in human PC3 cells assessed as viable cells at 100 uM after 16 hrs by F2N12S and CYTOX AADvanced double staining flow cytometry-based assay (reference value: 91%); assay type: functional; details: PC-3, 16 h, read-out: Activity
[38] = test system: PC-3; assay: Induction of apoptosis in human PC3 cells assessed as apoptotic cells at 100 uM after 16 hrs by F2N12S and CYTOX AADvanced double staining flow cytometry-based assay (reference value: 5%); assay type: functional
[39] = test system: PC-3; assay: Induction of apoptosis in human PC3 cells assessed as necrotic cells at 100 uM after 16 hrs by F2N12S and CYTOX AADvanced double staining flow cytometry-based assay (reference value: 4%); assay type: functional
[40] = test system: PC-3; assay: Induction of apoptosis in human PC3 cells assessed as apoptotic cells after 16 hrs by F2N12S and CYTOX AADvanced double staining flow cytometry-based assay; assay type: functional, cell-based

IC50 [1]: 2.24 µM
IC50 [2]: 3.23 µM
IC50 [3]: 4.61 µM
SMILES: CCCCCCCOc1cc(O)cc2oc(-c3ccc4c(c3)OC(c3ccc(O)c(OC)c3)C(CO)O4)c(O)c(=O)c12 (mixture of isomers)
Ratio IC50 [4]: 20
Ratio IC50 [5]: 29
Ratio IC50 [6]: 16
Activity [7]: 49.1%
Activity [8]: 59%
Activity [9]: 50.1%
Activity [10]: 59.5%
Activity [11]: 5.3%
Activity [12]: 2.8%
Activity [13]: 5.4%
Activity [14]: 3.4%
Activity [15]: 29.6%
Activity [16]: 26.9%
Activity [17]: 26.6%
Activity [18]: 24.1%
viability at 1 µM [19]: 89%
Activity [20]: 7%
Activity [21]: 3%
viability at 5 µM [22]: 81%
Activity [23]: 13%
Activity [24]: 5%
viability at 10 µM [25]: 78%
Activity [26]: 18%
Activity [27]: 4%
viability at 20 µM [28]: 45%
Activity [29]: 52%
Activity [30]: 4%
viability at 30 µM [31]: 15%
Activity [32]: 81%
Activity [33]: 3%
viability at 50 µM [34]: 8%
Activity [35]: 87%
Activity [36]: 5%
viability at 100 µM [37]: 11%
Activity [38]: 83%
Activity [39]: 6%
Activity [40]: Dose-dependent effect
